# Assay results taken from ChEMBL document CHEMBL1795280, “Design, synthesis and activity of a potent, selective series of N-aryl pyridinone inhibitors of p38 kinase” (Bioorg Med Chem Lett, 2011).
# Key:
# [1] = target: Mitogen-activated protein kinase 14 (Homo sapiens, UniProt Q16539); assay: Inhibition of p38alpha assessed as phosphorylation of […] after 60 mins by fluorescence assay
# How it was run: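 Cascade assay in which activated p38α (6 pM final) activates unactivated MK2 (1 nM), which phosphorylates FITC-labelled Hsp27 peptide (1 nM) with […]. Inhibitor 0.2–10,000 nM. Room temperature, 60 min, EDTA quench. Phospho-peptide quantified by Caliper LabChip; IC50.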
# [2] = test system: PBMC; assay: Antiinflammatory activity in human PBMC assessed as inhibition of LPS-induced TNFalpha production treated 1 hr before LPS challenge measured after 18 hrs; type: functional, cell-based
# How it was run: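 PBMCs isolated by Ficoll from heparinized blood of two healthy donors, in DMEM with 5% endotoxin-free FBS, 2.5 × 10⁵ cells/well. Pretreated 1 h with compound (0.0001–25 µM range), then stimulated 18 h with 22 ng/ml LPS. Final DMSO 0.25%. Secreted TNFα measured by MSD; IC50 reported.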
# [3] = Metabolic stability in human liver microsomes assessed as compound remaining at 2 uM after 45 mins by LC/MS analysis; type: ADME, Microsome; conditions: read-out: Stability
# [4] = Metabolic stability in rat liver microsomes assessed as compound remaining at 2 uM after 45 mins by LC/MS analysis; type: ADME, Microsome; conditions: read-out: Stability
# [5] = Clearance in iv and po dosed Sprague-Dawley rat; type: ADME, organism-based; conditions: in vivo
# [6] = Half life in iv and po dosed Sprague-Dawley rat; type: ADME, organism-based; conditions: in vivo
# [7] = Bioavailability in iv and po dosed Sprague-Dawley rat; type: ADME, organism-based; conditions: in vivo
# [8] = test system: Rattus norvegicus; assay: Antiinflammatory activity in Lewis rat assessed as inhibition of LPS-induced TNFalpha production at 5 mg/kg, po administered 6 hrs before LPS challenge by ELISA; type: functional
# How it was run: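 Adult male Lewis rats (225–250 g), fasted 18 h with free access to water. Compound or vehicle given by oral gavage (1 mL). LPS (E. coli 0111:B4) given 1 mg/kg i.v. in saline 2, 4 or 6 h later. Serum taken by cardiac puncture 90 min after LPS. TNFα quantified against a recombinant rat TNF standard curve with a four-parameter fit. Two vehicle groups per experiment, three experiments.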
# [9] = Solubility of the compound; type: physicochemical
# [10] = test system: Rattus norvegicus; assay: Antiinflammatory activity in Lewis rat assessed as inhibition of LPS-induced TNFalpha production at 15 mg/kg, po administered 4 hrs before LPS challenge by ELISA
# Mitogen-activated protein kinase 14, sequence (Q16539 whole entry): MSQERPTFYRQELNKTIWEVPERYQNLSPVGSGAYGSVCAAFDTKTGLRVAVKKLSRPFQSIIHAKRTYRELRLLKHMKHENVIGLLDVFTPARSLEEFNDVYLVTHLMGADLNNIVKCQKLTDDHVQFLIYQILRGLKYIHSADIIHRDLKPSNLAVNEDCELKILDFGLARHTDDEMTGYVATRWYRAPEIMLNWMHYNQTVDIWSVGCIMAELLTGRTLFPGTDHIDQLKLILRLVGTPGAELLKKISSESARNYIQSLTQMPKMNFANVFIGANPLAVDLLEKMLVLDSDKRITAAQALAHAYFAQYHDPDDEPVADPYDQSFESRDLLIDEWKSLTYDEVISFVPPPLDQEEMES
IC50 [1],"remaining at 0.75 h, 2 µM [3]","remaining at 0.75 h, 2 µM [4]",clearance [5],half-life [6],bioavailability [7],solubility [9],SMILES,IC50 [2],inhibition in vivo at 5 mg/kg [8],inhibition in vivo at 15 mg/kg [10]
4 nM,74%,87%,12.8 mL/min/kg,1.8 h,21%,< 10 µg/mL,Cc1cc(OCc2ccc(F)cc2F)c(Cl)c(=O)n1-c1c(F)cccc1F,17 nM,83%,
6 nM,0%,0%,,,,,CN(C)Cc1cc(OCc2ccc(F)cc2F)c(Br)c(=O)n1-c1c(F)cccc1F,50 nM,,69%
